Type in all cases: functional
One test relates to Bacillus subtilis. In words: Antibacterial activity against Bacillus subtilis ATCC 6633 by micro-broth dilution method. The procedure, abridged:
(§1)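 MIC taken as the lowest concentration giving 90% inhibition of bacterial growth. Determined by microbroth dilution following National Committee (NCCLS) guidance, with each value determined in triplicate.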
On the technique in general: Broth dilution looks for growth in wells or tubes with falling amounts of substance.

In test [1] the test system is Staphylococcus epidermidis. Kind of test: Antibacterial activity against Staphylococcus epidermidis ATCC 12228 by micro-broth dilution method. The gist of the method:
as §1

In test [2] the test system is Staphylococcus aureus. In words: Antibacterial activity against Staphylococcus aureus ATCC 25923 by micro-broth dilution method. The procedure, abridged:
as §1

Test [3] relates to Enterococcus faecalis. In words: Antibacterial activity against Enterococcus faecalis ATCC 29212 by micro-broth dilution method. The gist of the method: as §1
The next test relates to Enterococcus faecium. In words: Antibacterial activity against vancomycin-resistant Enterococcus faecium ATCC 700221 by microbroth dilution method. The procedure, abridged:
(§2)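 Microbroth dilution run per National Committee guidelines; MIC taken as the concentration giving 90% inhibition of bacterial growth. Tested within a broader panel of susceptible and resistant Gram-positive strains. Reported values come from triplicate determinations.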

Test [4] concerns Staphylococcus aureus. In words: Antibacterial activity against Staphylococcus aureus ATCC 29213 by micro-broth dilution method. The procedure, abridged:
as §1

The subject of test [5] is Staphylococcus aureus. Kind of test: Antibacterial activity against Staphylococcus aureus ATCC 33591 by micro-broth dilution method. The procedure, abridged: as §1
In a further test the test system is Klebsiella pneumoniae. Kind of test: Antibacterial activity against Klebsiella pneumoniae ATCC 10031 by micro-broth dilution method. The gist of the method: as §1
The test system of test [6] is Staphylococcus aureus. In words: Antibacterial activity against linezolid-resistant Staphylococcus aureus NRS 119 by microbroth dilution method. The gist of the method:
as §2

Test [7] relates to Enterococcus faecalis. Kind of test: Antibacterial activity against Enterococcus faecalis ATCC 14506 by microbroth dilution method. The procedure, abridged:
as §1

The test system of test [8] is Staphylococcus aureus. Kind of test: Antibacterial activity against Staphylococcus aureus ATCC 33592 by micro-broth dilution method. The procedure, abridged: as §1
Test [9] concerns Staphylococcus aureus. Kind of test: Antibacterial activity against methicillin-resistant Staphylococcus aureus ATCC 700699 by micro-broth dilution method. The gist of the method: as §2
The subject of test [10] is Enterococcus faecalis. Kind of test: Antibacterial activity against vancomycin-resistant Enterococcus faecalis ATCC 700802 by micro-broth dilution method. The procedure, abridged: as §2
The next test relates to Pseudomonas aeruginosa. In words: Antibacterial activity against Pseudomonas aeruginosa ATCC 27853 by micro-broth dilution method. The gist of the method:
as §1

In another test the test system is Escherichia coli. Kind of test: Antibacterial activity against Escherichia coli ATCC 25922 by micro-broth dilution method. The procedure, abridged:
as §1

The subject of a further test is Streptococcus pneumoniae. Kind of test: Antibacterial activity against penicillin-resistant Streptococcus pneumoniae ATCC 700904 by micro-broth dilution method. The gist of the method:
as §2

Converted amounts (≈) assume the structure as drawn.

Among the data in ChEMBL document CHEMBL1148855, “Synthesis and antibacterial activity of 4,5,6,7-tetrahydro-thieno[3,2-c]pyridine quinolones” (2007) are MIC values, retold here.

As usually defined, the MIC is the lowest concentration that inhibits growth of the organism. A high value points to a less susceptible organism.

`COc1c(N2CCc3sc(Br)cc3C2)c(F)cc2c(=O)c(C(=O)O)cn(C3CC3)c12`: the MIC is at most 0.12 µg/mL against Bacillus subtilis; at most 0.12 µg/mL in [1]; 2 µg/mL (≈ 4.05 µM) in the test with Staphylococcus aureus [2]; 0.5 µg/mL (≈ 1.01 µM) in the test on Enterococcus faecalis [3]; above 16 µg/mL in the test with Enterococcus faecium; 4 µg/mL (≈ 8.11 µM) against Staphylococcus aureus [4]. In addition, the minimum inhibitory concentration (MIC) with Staphylococcus aureus [5] is 1 µg/mL (≈ 2.03 µM); in the test with Klebsiella pneumoniae it was 4 µg/mL (≈ 8.11 µM); against Staphylococcus aureus [6] it was above 16 µg/mL; in the test with Enterococcus faecalis [7], above 16 µg/mL; against Staphylococcus aureus [8], 2 µg/mL (≈ 4.05 µM); in the test on Staphylococcus aureus [9], above 16 µg/mL. The MIC with Enterococcus faecalis [10] was above 16 µg/mL; in the test with Pseudomonas aeruginosa, above 16 µg/mL; against Escherichia coli it was 2 µg/mL (≈ 4.05 µM); with Streptococcus pneumoniae, 8 µg/mL (≈ 16.2 µM).
Regarding `COc1c(N2CCNC(C)C2)c(F)cc2c(=O)c(C(=O)O)cn(C3CC3)c12` (configuration not stated) [GATIFLOXACIN], the MIC was at most 0.12 µg/mL in the test with Bacillus subtilis; 0.25 µg/mL (≈ 0.666 µM) in test [1]; at most 0.125 µg/mL against Staphylococcus aureus [2]; 0.5 µg/mL (≈ 1.33 µM) with Enterococcus faecalis [3]; above 16 µg/mL in the test with Enterococcus faecium; 0.25 µg/mL (≈ 0.666 µM) with Staphylococcus aureus [4]. For the same compound, the minimum inhibitory concentration (MIC) in the test with Staphylococcus aureus [5] is 0.5 µg/mL (≈ 1.33 µM); against Klebsiella pneumoniae, at most 0.12 µg/mL; with Staphylococcus aureus [6], 4 µg/mL (≈ 10.7 µM); in the test with Enterococcus faecalis [7], 0.5 µg/mL (≈ 1.33 µM); in the test on Staphylococcus aureus [8] it was 4 µg/mL (≈ 10.7 µM); against Staphylococcus aureus [9], 8 µg/mL (≈ 21.3 µM). For the same compound, the minimum inhibitory concentration (MIC) in the test with Enterococcus faecalis [10] is 0.5 µg/mL (≈ 1.33 µM); with Pseudomonas aeruginosa it was 1 µg/mL (≈ 2.66 µM); in the test with Escherichia coli it was at most 0.12 µg/mL; with Streptococcus pneumoniae, at most 0.125 µg/mL.
